GPR7 antagonist: GPR7 receptor antagonists, primary screen, cell-based, fluorescence, single concentration; Neuropeptides B/W receptor type 1 (Homo sapiens), P48145; GPR7-expressing cells, fluorescence antagonist assay; inhibition, % at 4.4 µM; hit rate 1.1% among 290,000; AID 1861, 2009; in the data active = inhibition above about 16%, passing the limit was not always enough;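 also: cells stimulated with the agonist NPW; 0% = agonist with vehicle and 100% = vehicle without agonist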
CHO parental Ca: ATP-evoked calcium signal inhibitors, parental CHO, primary screen, counter-screen for OX1R antagonist project, cell-based, fluorescence, Fluo-8 calcium dye. parental CHO-K1, ATP-induced calcium, Fluo-8 fluorescence. hit rate 0.63% among 330,000. inhibition, % at 5.6 µM;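 active = inhibition above that plate's mean sample inhibition plus 3 SD, cut at about 26% in these data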;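 also: 0% = ATP-challenged DMSO wells and 100% = DMSO wells without ATP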
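Test system: untransfected parental CHO cell line. Compound: one dose, 5.6 µM nominal. Detection: intracellular calcium via Fluo-8 no-wash fluorescent dye. Measure: % inhibition. Benchmarks: ATP-challenged DMSO wells low, unchallenged DMSO wells high.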
TAAR1 antag: human TAAR1 antagonists, primary screen, Fluo-8 calcium fluorescence, CHO RD-HGA16 cells | Trace amine-associated receptor 1 (Homo sapiens), Q96RJ0 | antagonist | inhibition, % at 3 µM | hit rate 1.5% among 360,000;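 active = inhibition above a per-plate cutoff, the mean inhibition of test compounds on that plate plus 3 SD, cut at about 49% in these data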;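 also: 0% = DMSO plus EC80 beta-PEA response and 100% = DMSO alone without agonist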
Target sequence (Q96RJ0 whole entry, looked up): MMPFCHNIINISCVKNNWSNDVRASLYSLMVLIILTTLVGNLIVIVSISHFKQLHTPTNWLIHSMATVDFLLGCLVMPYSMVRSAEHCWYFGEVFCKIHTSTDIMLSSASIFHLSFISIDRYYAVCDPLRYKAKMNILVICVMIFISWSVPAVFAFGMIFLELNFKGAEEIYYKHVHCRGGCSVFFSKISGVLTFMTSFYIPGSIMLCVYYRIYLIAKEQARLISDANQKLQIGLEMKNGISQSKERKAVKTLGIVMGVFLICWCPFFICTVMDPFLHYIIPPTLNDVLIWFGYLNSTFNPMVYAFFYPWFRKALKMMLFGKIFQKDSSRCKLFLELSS
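Test system: CHO RD-HGA16 cells bearing hTAAR1 | Reagent: β-PEA, EC80 | Compound dosing: 3 µM, single point | Schedule: Dye loading 75 min at 37 °C, then 30 min room temperature | Signal: Calcium fluorescence with Fluo-8 | Evaluation: Percent inhibition of PEA-evoked calcium signal, max/basal emission ratio | Control set: DMSO-only wells and EC80 β-PEA-stimulated wells | Repeats: Singlicate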
TAAR1 ag: human TAAR1 agonists, primary screen, Fluo-8 calcium fluorescence, CHO RD-HGA16 cells; activation, % at 3 µM; hit rate 0.99% among 360,000; Trace amine-associated receptor 1 (Homo sapiens), Q96RJ0; vehicle wells 0%, saturating PEA agonist 100%;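 active = activation above the mean activation of all test compounds in the run plus 3 SD, cut at about 38% in these data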
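Test system: RD-HGA16 (CHO) cells co-expressing Gα16 and hTAAR1 | Doses: Single dose, 3 µM | Schedule: 17-24 h seeding, 75 min 37 °C dye, 30 min RT | Evaluation: % activation from peak over basal fluorescence ratio, DMSO-to-PEA scaled | Technique: Kinetic Fluo-8 calcium fluorescence | Benchmarks: Low control DMSO, high control PEA (EC100)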
OX1R antag-1: antagonists of human orexin 1 receptor (OX1R); Orexin/Hypocretin receptor type 1 (Homo sapiens), O43613; hit rate 1.8% among 330,000; OX1R-expressing cells, FRET antagonist read-out; inhibition, % at 6.6 µM; in the data active = inhibition mostly above about 38%, no sharp cut-off; inactive = mostly below about 40%;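 also: 0% = agonist challenge alone and 100% = reference antagonist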
OX1R antag-2: OX1R (HCRTR1) antagonists, primary screen, fluorescence, CHO/OX1R cells, Fluo-8 calcium, orexin A | Orexin/Hypocretin receptor type 1 (Homo sapiens), O43613 | hit rate 0.43% among 330,000 | Fluo-8 calcium fluorescence | inhibition, % at 5 µM;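 active = inhibition above its plate's threshold, mean inhibition of all tested compounds on the plate plus 3 SD, cut at about 37% in these data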;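 also: 0% = orexin A challenge wells and 100% = SB-334867-A antagonist wells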
nonsel antag count: nonselective antagonists in TAAR1 counter-screen cells, counter-screen for hTAAR1 antagonist project, cell-based, fluorescence, calcium; shares compounds with TAAR1 antag; counterscreen cell line, antagonist mode; inhibition, % at 3 µM; hit rate 77% among 2,400; AID 651780, 2012; in the data active = inhibition above about 22%;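 also: CHO-Ga16 host cells stimulated with ATP at an EC80 level; 0% = agonist EC80 plus vehicle and 100% = vehicle without agonist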
TAAR1 ant conf: human TAAR1 antagonists, retest of hits, confirmation, cell-based, fluorescence | shares compounds with TAAR1 antag | TAAR1-expressing cells, fluorescence antagonist read-out | inhibition, % at 3 µM | hit rate 40% among 2,400; in the data active = inhibition above about 49%;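 also: CHO-Ga16 host cells challenged with agonist PEA near its EC80; 0% = agonist at EC80 plus vehicle and 100% = vehicle with no agonist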
Ga16 ag counter: calcium activation in Ga16-expressing cells, counter-screen for TAAR1 antagonist project, cell-based, fluorescence | shares compounds with TAAR1 antag | agonist counterscreen | activation, % at 3 µM | hit rate 18% among 2,400 | AID 651953, 2012; in the data active = activation above about 12%;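 also: 0% = vehicle wells and 100% = saturating stimulus response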
TAAR1 ag count: TAAR1 activation by candidate antagonists – cell-based, fluorescence, counter-screen for TAAR1 antagonist project; shares compounds with TAAR1 antag; hTAAR1 cell line, agonist mode; activation, % at 3 µM; hit rate 2% among 2,400; in the data active = activation above about 37%;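 also: CHO cells stably expressing TAAR1 with calcium dye readout; 0% = DMSO vehicle and 100% = full agonist response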
Starred values were filed as active, the others as inactive; nt = no result shown. The list is not random: actives were taken first. Their share in the collection is about 4.5%.

SMILES | GPR7 antagonist | CHO parental Ca | TAAR1 antag | TAAR1 ag | OX1R antag-1 | OX1R antag-2 | nonsel antag count | TAAR1 ant conf | Ga16 ag counter | TAAR1 ag count
COc1ccc(C(=O)Nc2ccc(N3CCN(C(=O)c4ccccc4C)CC3)cc2)cc1 | 5.4 | -6.8 | 65.3* | 10.4 | 21.4 | -5.8 | 24.0* | 37.0 | 13.6* | 12.2
CC(C)(C)S(=O)N1Cc2cc(CO)ccc2[C@H]1CCO (stereo partly drawn) | nt | nt | -0.9 | 2.5 | nt | nt | nt | nt | nt | nt
Cc1cc(C(=O)NNC(=O)c2ccccc2F)c2ccccc2n1 | nt | 0.7 | -10.6 | 2.1 | 7.8 | -18.5 | nt | nt | nt | nt
CC(C)[C@H](NC(=O)OCc1ccccc1)C(=O)OCC(=O)NCCc1ccccc1 | -8.6 | -11.1 | 15.5 | 9.6 | 24.3 | -14.9 | nt | nt | nt | nt
Nc1nc2c(ncn2[C@@H]2O[C@H](C(=O)NCC3CCCCC3)[C@@H](O)[C@H]2O)c(=O)[nH]1 | nt | nt | -15.1 | 2.4 | nt | nt | nt | nt | nt | nt
COc1ccc(C(c2sc3nc(C)nn3c2O)N2CCc3ccccc3C2)cc1 (stereo not drawn) | -7.5 | -12.8 | -0.8 | 33.5 | 21.7 | -17.9 | nt | nt | nt | nt
Cc1nc2c(OCc3ccc(OC(F)F)cc3)cccn2c1N(C)C(=O)CCC1CCCC1 | nt | nt | 77.9* | 2.2 | nt | nt | 38.9* | 53.9* | 6.7 | 3.0
CCCOc1ccc(-c2c(C(=O)N/N=C/c3ccc(OCC)cc3)nnn2-c2nonc2N)cc1 | -6.2 | -21.1 | -25.3 | 16.2 | 19.5 | -31.0 | nt | nt | nt | nt
CCOC(=O)c1cnc(-c2ccccc2)nc1Oc1cccc(Cl)c1 | -2.9 | -1.7 | -2.9 | 18.1 | 13.8 | -19.9 | nt | nt | nt | nt
CCC(C)Nc1ncnc2c1cnn2Cc1ccc(Cl)cc1 (stereo not drawn) | -11.7 | 0.2 | 55.1* | 3.7 | 10.2 | -10.6 | 17.0 | 34.7 | 13.2* | 18.2
CC(C)(C)S(=O)N1Cc2cc(C(=O)O)nc(-c3cccc(-c4cc5ccccc5o4)c3)c2[C@H]1CCO (stereo partly drawn) | nt | nt | -7.6 | 1.2 | nt | nt | nt | nt | nt | nt
CCN(CC)c1c(C)nc2ccc(C(=O)Nc3cc(-c4ccccc4)ccc3OC)cn12 | nt | nt | 4.7 | -0.2 | nt | nt | nt | nt | nt | nt
CCOC(=O)[C@@H](NC(=O)CC[C@H]1O[C@@H](n2ccc(=O)[nH]c2=O)[C@H](O)[C@@H]1O)C(C)C | nt | nt | -9.6 | 1.6 | nt | nt | nt | nt | nt | nt
CCN=C1NC(c2ccc(C(F)(F)F)cc2)C(C(=O)OC)=C(C)N1Cc1ccccc1C(F)(F)F (stereo not drawn) | nt | nt | 21.4 | 18.6 | nt | nt | nt | nt | nt | nt
CC(C)(C)c1cc(NC(=O)C2(C)CCN2C(=O)C2(c3ccccc3)CCCC2)no1 (stereo not drawn) | nt | nt | 0.2 | 3.0 | nt | nt | nt | nt | nt | nt
Cc1ccc(/C(C#N)=C\c2ccc(N3CCOCC3)o2)cc1 | 4.7 | -10.6 | 24.3 | 14.2 | 7.9 | -22.0 | nt | nt | nt | nt
O=C(Nc1ccc2c(c1)CCCN2C(=O)c1cccs1)c1cccc(F)c1 | 2.9 | -7.1 | 69.5* | 6.3 | 19.4 | 6.2 | 28.6* | 45.1 | 6.9 | 2.7
CCOC(=O)c1cc(NC(=O)Cc2ccc(S(=O)(=O)N3CCOCC3)s2)cc(C(=O)OCC)c1 | nt | -9.0 | 75.7* | 12.2 | 24.5 | -0.3 | 28.9* | 45.0 | 10.6 | 10.7
COc1ccc(Cc2c(-c3ccc(C)cc3)nc3cc(C)c(Br)c(C)n23)c(C)c1 | nt | nt | -26.9 | 0.4 | nt | nt | nt | nt | nt | nt

High-throughput results deposited in PubChem by The Scripps Research Institute Molecular Screening Center.
